Source: ChEMBL document CHEMBL4265871, “Novel alkylated azoles as potent antifungals” (Eur J Med Chem, 2017)
Values after ≈ are worked out from the molar mass of the structure shown. Active and inactive are the calls of the source. No cut-off for these calls is given here.

Legend:
Candida albicans [1] = assay: Antifungal activity against ITC and FLC-susceptible Candida albicans ATCC MYA-2876 incubated for 48 hrs by modified CLSI M27-A3 protocol based method; type: functional; conditions: ATCC MYA-2876, 48 h
Outline: (§1)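 Because these Candida strains show trailing growth, MIC-2 was read, meaning 50% growth inhibition. Caspofungin and voriconazole were tested here; other controls came from earlier work.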

Aspergillus flavus = assay: Antifungal activity against Aspergillus flavus ATCC MYA-3631 incubated for 48 hrs by CLSI M38-A2 protocol based method; type: functional; conditions: ATCC MYA-3631, 48 h; for MIC: read-out: MIC100
Aspergillus terreus = assay: Antifungal activity against Aspergillus terreus ATCC MYA-3633 incubated for 48 hrs by CLSI M38-A2 protocol based method; type: functional; conditions: ATCC MYA-3633, 48 h; for MIC: read-out: MIC100
Candida albicans [2] = assay: Antifungal activity against ITC and FLC-resistant Candida albicans ATCC MYA-90819 incubated for 48 hrs by modified CLSI M27-A3 protocol based method; type: functional; conditions: ATCC MYA-90819, 48 h
Candida albicans [3] = assay: Antifungal activity against ITC and FLC-resistant Candida albicans ATCC 1237 incubated for 48 hrs by modified CLSI M27-A3 protocol based method; type: functional; conditions: ATCC 1237, 48 h; outline: as §1
Candida albicans [4] = assay: Antifungal activity against ITC and FLC-susceptible Candida albicans ATCC MYA-2310 incubated for 48 hrs by modified CLSI M27-A3 protocol based method; type: functional; conditions: ATCC MYA-2310, 48 h
Aspergillus nidulans = assay: Antifungal activity against Aspergillus nidulans ATCC 38163 incubated for 48 hrs by CLSI M38-A2 protocol based method; type: functional; conditions: ATCC 38163, 48 h; for MIC: read-out: MIC100
Nakaseomyces glabratus = assay: Antifungal activity against Candida glabrata ATCC 2001 incubated for 48 hrs by modified CLSI M27-A3 protocol based method; type: functional; conditions: ATCC 2001, 48 h
Candida parapsilosis = assay: Antifungal activity against Candida parapsilosis ATCC 22019 incubated for 48 hrs by modified CLSI M27-A3 protocol based method; type: functional; conditions: Lodderomyces parapsilosis, ATCC 22019, 48 h; for MIC: read-out: MIC100
Outline: (§2)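 For C. albicans ATCC 10231, C. krusei ATCC 6258 and C. parapsilosis ATCC 22019, MIC-0 was read, meaning complete growth inhibition. For azole controls, MIC-2 (50% growth inhibition) was reported instead. Caspofungin and voriconazole were tested here; other controls came from earlier work.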

Pichia kudriavzevii = assay: Antifungal activity against Candida krusei ATCC 6258 incubated for 48 hrs by modified CLSI M27-A3 protocol based method; type: functional; conditions: ATCC 6258, 48 h; for MIC: read-out: MIC100; outline: as §2
Candida albicans [5] = assay: Antifungal activity against Candida albicans ATCC 10231 incubated for 48 hrs by modified CLSI M27-A3 protocol based method; type: functional; conditions: ATCC 10231, 48 h; for MIC: read-out: MIC100; outline: as §2
Candida albicans [6] = assay: Antifungal activity against ITC and FLC-resistant Candida albicans ATCC MYA-1003 incubated for 48 hrs by modified CLSI M27-A3 protocol based method; type: functional; conditions: ATCC MYA-1003, 48 h; outline: as §1
Candida albicans [7] = assay: Antifungal activity against Candida albicans ATCC 64124 incubated for 48 hrs by modified CLSI M27-A3 protocol based method; type: functional; conditions: ATCC 64124, 48 h
Candida albicans [8] = assay: Antifungal activity against Candida albicans ATCC 10231 at 0.5 to 4 times MIC incubated for 3 to 24 hrs by time kill assay
Candida albicans [9] = assay: Induction of membrane permeabilization in Candida albicans ATCC 10231 at 1 to 4 times MIC incubated for 1 hr by propidium iodide staining based fluorescence microscopy; type: functional, organism-based
Outline: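 C. albicans ATCC 10231 treated at 1× and 4× MIC and stained with propidium iodide, a membrane-impermeant dye, to detect membrane damage. Untreated cells, FLC (7.8 µg/mL) and KANB (C14) (7.8 µg/mL) serve as comparators.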

Compound	MIC50 (Candida albicans [1])	MIC50 (Candida albicans [2])	MIC50 (Candida albicans [3])	MIC50 (Candida albicans [4])	MIC50 (Nakaseomyces glabratus)	MIC50 (Candida albicans [6])	MIC50 (Candida albicans [7])	MIC (Aspergillus flavus)	MIC (Aspergillus terreus)	MIC (Aspergillus nidulans)	MIC (Candida parapsilosis)	MIC (Pichia kudriavzevii)	MIC (Candida albicans [5])	other results
CCC(C)n1ncn(-c2ccc(N3CCN(c4ccc(OCC5COC(Cn6cncn6)(c6ccc(Cl)cc6Cl)O5)cc4)CC3)cc2)c1=O (centres undefined) [ITRACONAZOLE]	11.1 µM (≈ 7.83 µg/mL)	44.4 µM (≈ 31.3 µg/mL)	44.4 µM (≈ 31.3 µg/mL)	44.4 µM (≈ 31.3 µg/mL)	11.1 µM (≈ 7.83 µg/mL)	44.4 µM (≈ 31.3 µg/mL)	> 88.6 µM							MIC50 (Aspergillus flavus): 0.68 µM (≈ 0.48 µg/mL); MIC50 (Aspergillus terreus): 1.4 µM (≈ 0.988 µg/mL); MIC50 (Aspergillus nidulans): 0.28 µM (≈ 0.198 µg/mL); MIC50 (Candida parapsilosis): 0.17 µM (≈ 0.12 µg/mL); MIC50 (Pichia kudriavzevii): 0.68 µM (≈ 0.48 µg/mL); MIC50 (Candida albicans [5]): 0.71 µM (≈ 0.501 µg/mL)
CCCCCCCCCCCCC(O)(Cn1cncn1)c1ccc(F)cc1F (centres undefined)	19.8 µM (≈ 7.79 µg/mL)	> 79.5 µM	19.8 µM (≈ 7.79 µg/mL)	19.8 µM (≈ 7.79 µg/mL)	2.5 µM (≈ 0.984 µg/mL)	> 79.5 µM	> 79.5 µM	> 79.5 µM	9.9 µM (≈ 3.9 µg/mL)	1.2 µM (≈ 0.472 µg/mL)	5 µM (≈ 1.97 µg/mL)	> 79.5 µM	> 79.5 µM	
CC[C@H](C)C[C@H](C)CCCCCCCCC(=O)N[C@H]1C[C@@H](O)[C@@H](NCCN)NC(=O)[C@@H]2[C@@H](O)CCN2C(=O)[C@H]([C@H](O)CCN)NC(=O)[C@H]([C@H](O)[C@@H](O)c2ccc(O)cc2)NC(=O)[C@@H]2C[C@@H](O)CN2C(=O)[C@H]([C@@H](C)O)NC1=O [CASPOFUNGIN]								> 25.8 µM	> 25.8 µM	> 26 µM	1.6 µM (≈ 1.75 µg/mL)	0.4 µM (≈ 0.437 µg/mL)	0.8 µM (≈ 0.875 µg/mL)	MIC (Candida albicans [1]; read-out: MIC100): 0.05 µM (≈ 0.0547 µg/mL); MIC (Candida albicans [2]): 0.1 µM (≈ 0.109 µg/mL); MIC (Candida albicans [3]; read-out: MIC100): 0.2 µM (≈ 0.219 µg/mL); MIC (Candida albicans [4]; read-out: MIC100): 0.1 µM (≈ 0.109 µg/mL); MIC (Nakaseomyces glabratus): 0.05 µM (≈ 0.0547 µg/mL); MIC (Candida albicans [6]; read-out: MIC100): 0.4 µM (≈ 0.437 µg/mL); MIC (Candida albicans [7]): 0.2 µM (≈ 0.219 µg/mL)
C[C@@H](c1ncncc1F)[C@](O)(Cn1cncn1)c1ccc(F)cc1F [VORICONAZOLE]	5.6 µM (≈ 1.96 µg/mL)	5.6 µM (≈ 1.96 µg/mL)	22.3 µM (≈ 7.79 µg/mL)	2.8 µM (≈ 0.978 µg/mL)	0.17 µM (≈ 0.0594 µg/mL)	5.6 µM (≈ 1.96 µg/mL)	11.2 µM (≈ 3.91 µg/mL)							MIC50 (Aspergillus terreus): 0.34 µM (≈ 0.119 µg/mL); Activity (Candida albicans [8]): Dose-dependent effect; MIC50 (Aspergillus nidulans): 0.06 µM (≈ 0.021 µg/mL); MIC50 (Candida parapsilosis): < 0.06 µM; MIC50 (Pichia kudriavzevii): 0.34 µM (≈ 0.119 µg/mL)
CCCCCC(O)(Cn1cncn1)c1cccc(Cl)c1 (centres undefined)	> 106 µM	13.3 µM (≈ 3.91 µg/mL)	6.6 µM (≈ 1.94 µg/mL)	6.6 µM (≈ 1.94 µg/mL)	> 106 µM	> 106 µM	106 µM (≈ 31.3 µg/mL)	13.3 µM (≈ 3.91 µg/mL)	1.6 µM (≈ 0.47 µg/mL)	0.2 µM (≈ 0.0588 µg/mL)	> 106 µM	> 106 µM	> 106 µM	
CC(O)(Cn1cncn1)c1ccc(F)cc1F (centres undefined)	> 131 µM	> 131 µM	> 131 µM	> 131 µM	> 131 µM	65.2 µM (≈ 15.6 µg/mL)	> 131 µM	> 131 µM	> 131 µM	131 µM (≈ 31.3 µg/mL)	16.3 µM (≈ 3.9 µg/mL)	> 131 µM	> 131 µM	
CCCCCCCCCCC(O)(Cn1cncn1)c1ccc(F)cc1F (centres undefined)	21.3 µM (≈ 7.78 µg/mL)	85.6 µM (≈ 31.3 µg/mL)	> 85.6 µM	21.3 µM (≈ 7.78 µg/mL)	21.3 µM (≈ 7.78 µg/mL)	> 85.6 µM	42.7 µM (≈ 15.6 µg/mL)	> 85.6 µM	10.7 µM (≈ 3.91 µg/mL)	0.66 µM (≈ 0.241 µg/mL)	0.33 µM (≈ 0.121 µg/mL)	0.66 µM (≈ 0.241 µg/mL)	21.3 µM (≈ 7.78 µg/mL)	Activity (Candida albicans [9]): inactive
CCCCCCC(O)(Cn1cncn1)c1cccc(Cl)c1 (centres undefined)	> 102 µM	25.3 µM (≈ 7.79 µg/mL)	25.3 µM (≈ 7.79 µg/mL)	25.3 µM (≈ 7.79 µg/mL)	> 102 µM	> 102 µM	102 µM (≈ 31.3 µg/mL)	> 102 µM	> 102 µM	12.7 µM (≈ 3.91 µg/mL)	> 102 µM	> 102 µM	> 102 µM	
